Key:
Format in all cases: functional
[1] = tested on: HCT-116; experiment: Cytotoxicity against human HCT116 cells; settings: for CC50: read-out: pLC50 (the source's name) (converted); for TGI: read-out: pTGI (converted)
Procedure, shortened: (§1)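 Tested in a 60-cell-line human tumor panel screen; the read-out is growth inhibition, reported as GI50 for each cell line.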

[2] = tested on: Malme-3M; experiment: Cytotoxicity against human MALME-3M cells; settings: for CC50: read-out: pLC50 (the source's name) (converted); for TGI: read-out: pTGI (converted); procedure, shortened: as §1
[3] = tested on: SW-620; experiment: Cytotoxicity against human SW620 cells; settings: for CC50: read-out: pLC50 (the source's name) (converted); for TGI: read-out: pTGI (converted)
Procedure, shortened: (§2)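 Cell line run as part of the 60-cell-line screening panel; growth inhibition was reported as a GI50 for each line.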

[4] = tested on: RPMI-8226; experiment: Cytotoxicity against human RPMI8226 cells; settings: for CC50: read-out: pLC50 (the source's name) (converted); for TGI: read-out: pTGI (converted); procedure, shortened: as §1
[5] = tested on: HOP-92; experiment: Cytotoxicity against human HOP92 cells; settings: for CC50: read-out: pLC50 (the source's name) (converted); for TGI: read-out: pTGI (converted); procedure, shortened: as §1
[6] = tested on: HL-60(TB); experiment: Cytotoxicity against human HL-60(TB) cells; settings: for CC50: read-out: pLC50 (the source's name) (converted); for TGI: read-out: pTGI (converted)
Procedure, shortened: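 Tested within the NCI 60-cell-line screen, with GI50 as the read-out. Values are the average of two independent experiments. The lowest concentration tested was 10 nM.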

[7] = tested on: SF-268; experiment: Cytotoxicity against human SF268 cells; settings: for CC50: read-out: pLC50 (the source's name) (converted); for TGI: read-out: pTGI (converted); procedure, shortened: as §1
[8] = tested on: IGROV-1; experiment: Cytotoxicity against human IGROV1 cells; settings: for CC50: read-out: pLC50 (the source's name) (converted); for TGI: read-out: pTGI (converted); procedure, shortened: as §1
[9] = Cytotoxicity against human Hs578T cells; settings: Hs-578T; for TGI: read-out: pTGI (converted); procedure, shortened: as §1
[10] = tested on: PC-3; experiment: Cytotoxicity against human PC3 cells; settings: for TGI: read-out: pTGI (converted); procedure, shortened: as §1
[11] = tested on: NCI-H522; experiment: Cytotoxicity against human NCI-H522 cells; settings: for CC50: read-out: pLC50 (the source's name) (converted); for TGI: read-out: pTGI (converted); procedure, shortened: as §1
[12] = tested on: 786-0; experiment: Cytotoxicity against human 786-0 cells; settings: for TGI: read-out: pTGI (converted); procedure, shortened: as §1
[13] = tested on: SN12C; experiment: Cytotoxicity against human SN12C cells; settings: for TGI: read-out: pTGI (converted); procedure, shortened: as §1
[14] = tested on: SK-MEL-28; experiment: Cytotoxicity against human SK-MEL-28 cells; settings: for CC50: read-out: pLC50 (the source's name) (converted); for TGI: read-out: pTGI (converted); procedure, shortened: as §1
[15] = tested on: SR; experiment: Cytotoxicity against human SR cells; settings: for CC50: read-out: pLC50 (the source's name) (converted); for TGI: read-out: pTGI (converted); procedure, shortened: as §2
[16] = tested on: MDA-MB-435; experiment: Cytotoxicity against human MDA-MB-435 cells; settings: for CC50: read-out: pLC50 (the source's name) (converted); for TGI: read-out: pTGI (converted); procedure, shortened: as §1

## COc1cc(/C=C/c2cc(O)c3cc(CC=C(C)C)[nH]c3c2)cc2c1O[C@]1(C)CC[C@@H](O)C(C)(C)[C@H]1C2
[1]
  GI50: 2.34 µM
  CC50: > 100 µM
  TGI: > 100 µM
[2]
  GI50: 4.9 µM
  CC50: > 100 µM
  TGI: > 100 µM
[3]
  GI50: 2.04 µM
  CC50: 39.8 µM
  TGI: 8.32 µM
[4]
  GI50: 0.282 µM
  CC50: > 100 µM
  TGI: 32.4 µM
[5]
  GI50: 1.38 µM
  CC50: > 100 µM
  TGI: 42.7 µM
[6]
  GI50: 18.6 µM
  CC50: > 100 µM
  TGI: > 100 µM
[7]
  GI50: 4.27 µM
  CC50: > 100 µM
  TGI: > 100 µM
[8]
  GI50: 5.01 µM
  CC50: > 100 µM
  TGI: > 100 µM
[9]
  GI50: 0.309 µM
  LC50: > 100 µM
  TGI: > 100 µM
[10]
  GI50: 1.02 µM
  LC50: > 100 µM
  TGI: > 100 µM
[11]
  GI50: 4.9 µM
  CC50: > 100 µM
  TGI: 43.7 µM
[12]
  GI50: 0.363 µM
  LC50 (concentration killing 50% of cells): > 100 µM
  TGI: 11 µM
[13]
  GI50: 58.9 µM
  LC50: > 100 µM
  TGI: > 100 µM
[14]
  GI50: 4.68 µM
  CC50: 91.2 µM
  TGI: 50.1 µM
[15]
  GI50: 0.759 µM
  CC50: > 100 µM
  TGI: > 100 µM
[16]
  GI50: 3.8 µM
  CC50: > 100 µM
  TGI: > 100 µM

## COc1cc(/C=C/c2cc(O)c3ccn(C)c3c2)cc2c1O[C@]1(C)CC[C@@H](O)C(C)(C)[C@H]1C2
[1]
  GI50: 1.17 µM
  CC50: > 100 µM
  TGI: 47.9 µM
[2]
  GI50: 0.309 µM
  CC50: > 100 µM
  TGI: 49 µM
[3]
  GI50: 1.02 µM
  CC50: > 100 µM
  TGI: 3.24 µM
[4]
  GI50: 0.0708 µM
  CC50: > 100 µM
  TGI: 1.62 µM
[5]
  GI50: 0.525 µM
  CC50: > 100 µM
  TGI: 5.62 µM
[6]
  GI50: 1.23 µM
  CC50: > 100 µM
  TGI: 58.9 µM
[7]
  GI50: 2.04 µM
  CC50: > 100 µM
  TGI: 66.1 µM
[8]
  GI50: 2.82 µM
  CC50: > 100 µM
  TGI: 46.8 µM
[9]
  GI50: 0.141 µM
  LC50: > 100 µM
  TGI: 20.4 µM
[10]
  GI50: 0.575 µM
  LC50: > 100 µM
  TGI: 67.6 µM
[11]
  GI50: 1.45 µM
  CC50: > 100 µM
  TGI: 4.37 µM
[12]
  GI50: 0.186 µM
  LC50 (concentration killing 50% of cells): > 100 µM
[13]
  GI50: 6.92 µM
  LC50: > 100 µM
  TGI: 91.2 µM
[14]
  GI50: 0.832 µM
  CC50: > 100 µM
  TGI: 16.2 µM
[15]
  GI50: 0.468 µM
  CC50: > 100 µM
  TGI: > 100 µM
[16]
  GI50: 1.45 µM
  CC50: > 100 µM
  TGI: 47.9 µM

## COc1cc(/C=C/c2cc(OC)c3ccn(C)c3c2)cc2c1O[C@]1(C)CC[C@@H](O)C(C)(C)[C@H]1C2
[1]
  GI50: 1.23 µM
  CC50: 51.3 µM
  TGI: 15.1 µM
[2]
  GI50: 3.8 µM
  CC50: > 100 µM
  TGI: 47.9 µM
[3]
  GI50: 1.29 µM
  CC50: 10.5 µM
  TGI: 3.39 µM
[4]
  GI50: 0.17 µM
  CC50: > 100 µM
  TGI: 2 µM
[5]
  GI50: 1.2 µM
  CC50: > 100 µM
  TGI: 5.75 µM
[6]
  GI50: 1.2 µM
  CC50: > 100 µM
  TGI: 38.9 µM
[7]
  GI50: 2.09 µM
  CC50: > 100 µM
  TGI: 69.2 µM
[8]
  GI50: 2.24 µM
  CC50: 95.5 µM
  TGI: 45.7 µM
[9]
  GI50: 0.355 µM
  LC50: > 100 µM
  TGI: 5.01 µM
[10]
  GI50: 0.692 µM
  LC50: > 100 µM
  TGI: 83.2 µM
[11]
  GI50: 1.82 µM
  CC50: > 100 µM
  TGI: 8.13 µM
[12]
  GI50: 0.214 µM
  LC50 (concentration killing 50% of cells): > 100 µM
  TGI: 2.4 µM
[13]
  GI50: 6.03 µM
  LC50: > 100 µM
  TGI: > 100 µM
[14]
  GI50: 1.74 µM
  CC50: 64.6 µM
  TGI: 17.4 µM
[15]
  GI50: 0.513 µM
  CC50: > 100 µM
  TGI: > 100 µM
[16]
  GI50: 1.02 µM
  CC50: 91.2 µM
  TGI: 20.9 µM

## COc1cc(/C=C/c2cc(OC)c3c(C/C=C(\C)CCC=C(C)C)c[nH]c3c2)cc2c1O[C@]1(C)CC[C@@H](O)C(C)(C)[C@H]1C2
[1]
  GI50: 0.933 µM
  CC50: 43.7 µM
  TGI: 12.9 µM
[2]
  GI50: 1.82 µM
  CC50: 77.6 µM
  TGI: 19.5 µM
[3]
  GI50: 1.17 µM
  CC50: 5.89 µM
  TGI: 2.63 µM
[4]
  GI50: 0.126 µM
  CC50: > 100 µM
  TGI: 0.617 µM
[5]
  GI50: 0.302 µM
  CC50: > 100 µM
  TGI: 16.6 µM
[6]
  GI50: 0.363 µM
  CC50: > 100 µM
  TGI: 10.5 µM
[7]
  GI50: 1.41 µM
  CC50: 52.5 µM
  TGI: 15.8 µM
[8]
  GI50: 3.8 µM
  CC50: 91.2 µM
  TGI: 24 µM
[9]
  GI50: 0.219 µM
  LC50: > 100 µM
  TGI: 1.66 µM
[10]
  GI50: 0.447 µM
  LC50: > 100 µM
  TGI: 17.8 µM
[11]
  GI50: 1.55 µM
  CC50: 8.51 µM
  TGI: 3.63 µM
[12]
  GI50: 0.195 µM
  LC50 (concentration killing 50% of cells): 56.2 µM
  TGI: 1.86 µM
[13]
  GI50: 6.76 µM
  LC50: 63.1 µM
  TGI: 23.4 µM
[14]
  GI50: 1.05 µM
  CC50: 8.32 µM
  TGI: 2.95 µM
[15]
  GI50: 0.245 µM
  CC50: > 100 µM
  TGI: 1.48 µM
[16]
  GI50: 1.62 µM
  CC50: > 100 µM
  TGI: 17.4 µM
